The series can be described thus: Toxicity in Balb/c nu/nu athymic mouse xenografted with human 22Rv1 cells assessed as effect on body weight at 100 mg/kg, ip dosed twice per week for 6 weeks […]. The format is organism-based, CWR22R. To be noted: in vivo, 1008 h. An outline of the steps:
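Mice carrying 22Rv1 xenografts received intraperitoneal injections. The vehicle control group had n=15 and each treated dose group had n=10. Average body weights were compared between treated and vehicle-control mice.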
For orientation: In xenograft studies the graft and the host belong to different species.

For `CCc1cccc(NC(=O)c2cc3cccc(O)c3oc2=N)c1`, the Activity result is reported as “Non-Toxic”.

The values above are taken from ChEMBL document CHEMBL4619820, “Development of Novel AKR1C3 Inhibitors as New Potential Treatment for Castration-Resistant Prostate Cancer” (J Med Chem, 2020).
